Measurements of several laboratories.
Lines come from different studies, so protocols differ.
Target: MAP/microtubule affinity-regulating kinase 4 (MARK4, Homo sapiens, UniProt Q96L34)
Residues used in one study (Q96L34 1-752): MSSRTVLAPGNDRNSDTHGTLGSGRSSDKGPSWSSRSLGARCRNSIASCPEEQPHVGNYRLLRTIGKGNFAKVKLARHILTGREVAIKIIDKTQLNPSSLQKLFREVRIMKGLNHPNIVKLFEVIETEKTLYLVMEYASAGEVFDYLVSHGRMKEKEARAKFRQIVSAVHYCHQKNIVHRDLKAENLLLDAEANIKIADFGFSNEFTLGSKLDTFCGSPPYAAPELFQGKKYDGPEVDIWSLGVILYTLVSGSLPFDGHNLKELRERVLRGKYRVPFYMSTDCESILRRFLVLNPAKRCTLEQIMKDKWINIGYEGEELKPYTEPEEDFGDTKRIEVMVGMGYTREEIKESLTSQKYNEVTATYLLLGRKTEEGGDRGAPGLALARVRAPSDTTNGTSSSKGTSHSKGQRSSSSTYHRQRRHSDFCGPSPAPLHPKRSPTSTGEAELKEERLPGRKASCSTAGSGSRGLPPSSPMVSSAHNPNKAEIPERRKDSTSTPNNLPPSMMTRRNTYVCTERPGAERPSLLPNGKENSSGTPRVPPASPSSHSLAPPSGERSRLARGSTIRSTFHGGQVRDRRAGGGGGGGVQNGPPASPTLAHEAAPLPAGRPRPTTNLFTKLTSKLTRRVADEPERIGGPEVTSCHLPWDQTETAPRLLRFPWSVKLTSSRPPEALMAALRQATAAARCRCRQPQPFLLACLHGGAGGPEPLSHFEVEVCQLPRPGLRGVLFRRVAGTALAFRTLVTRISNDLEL

| SMILES | test | setting | measurement | result |
| --- | --- | --- | --- | --- |
| CN1CC(Oc2cnc(C#N)cc2-c2ccn3nc(NC(=O)C4CC4)cc3c2)C1 | enzyme activity, inhibitor | 1 µM | inhibition | 8% |
| NS(=O)(=O)c1cc(NC(=O)Cc2ccccc2)ccc1Oc1cccc(Cl)c1 | cell-free assay, competition with immobilised ligand | 1 µM | remaining binding | 100% |
| Cc1nn(CC(F)(F)F)cc1Nc1ncc(C2CC2)c(NCCCNC(=O)C2CCC2)n1 | enzyme activity, inhibitor, radiometric | 1 µM | remaining activity | 100% |
| CCOc1cc(-c2nncn2C)ccc1Nc1ncc2cc(C)nc(NCC(C)(C)C)c2n1 | enzyme activity, inhibitor, FRET | 1 µM | inhibition | < 15% |
| NS(=O)(=O)c1ccc(CNc2nc(Nc3cccc(CN4CCOCC4)c3)ncc2Br)cc1 | enzyme activity, inhibitor, radiometric | 1 µM | remaining activity | 61% |
| FC(F)(F)Oc1cccc(-c2cnc3ccc(-c4ccncc4)nn23)c1 | enzyme activity, inhibitor, radiometric | 1 µM | activity vs control | 91% |
| O=C(N[C@H]1CCCCC/C=C\C2C[C@@]2(C(=O)O)NC(=O)[C@@H]2C[C@@H](Oc3ccncc3)CN2C1=O)OC1CCCC1 (stereo partly shown) | binding, competition with immobilised ligand | 1 µM | remaining binding | 100% |
| N#CCCc1ccc2c(c1)-c1[nH]c3ccc([N+](=O)[O-])cc3c1CC(=O)N2 | cell-free assay | 0.5 µM | remaining signal | 62.5% |
| CN1CCN(c2cnc3c(C4CCN(C(=O)c5ccc(OC(F)(F)F)cc5N)CC4)ncnc3c2)CC1 | cell-free assay, competition with immobilised ligand | 1 µM | remaining binding | 100% |
| NS(=O)(=O)c1ccc(CNc2nc(Nc3cccc(NC(=O)N4CCCC4)c3)ncc2Br)cc1 | enzyme activity, inhibitor, radiometric | 1 µM | remaining activity | 42% |
| Oc1cccc(-c2nc(N3CCOCC3)c3oc4ncccc4c3n2)c1 | enzyme activity, inhibitor | 10 µM | remaining activity | 108% |
| C[C@H](c1cccc(C#N)c1)n1cc(Cl)cc(C(N)=O)c1=N | cell-free assay, competition with immobilised ligand | 1 µM | remaining binding | 99% |
| c1cc(CN2CCOCC2)cc(Nc2nccc(NCCc3cnc[nH]3)n2)c1 | enzyme activity, inhibitor, radiometric | 1 µM | remaining activity | 68% |
| CS(=O)(=O)NCC[C@H](NC(=O)c1cncc2c1cnn2-c1ccc(F)cc1)c1ccnc(S(C)(=O)=O)c1 | cell-free assay, competition with immobilised ligand | 1 µM | remaining binding | 78% |
| Cc1nn(CC(F)(F)F)cc1Nc1ncc(C2CC2)c(NCc2ccc(S(N)(=O)=O)cc2)n1 | enzyme activity, inhibitor, radiometric | 1 µM | remaining activity | 110% |
| CCOCCn1cc(C(=O)Nc2ccc(-n3nc(-c4cccnc4)cc3C(F)(F)F)cn2)ccc1=O | cell-free assay, competition with immobilised ligand | 1 µM | remaining binding | 100% |
| O=C(Nc1cnn(-c2csc(C(=O)NC3COC3)c2)c1)Nc1ccccc1Cl | enzyme activity, inhibitor | 5 µM | remaining activity | 108% |
| Cc1nn(CC(F)(F)F)cc1Nc1nccc(NCCc2cnc[nH]2)n1 | enzyme activity, inhibitor, radiometric | 1 µM | remaining activity | 99% |
| O=C1NC(=O)c2cc(Nc3ccc(F)cc3)c(Nc3ccc(F)cc3)cc21 | cell-free assay | 0.5 µM | remaining signal | 98.2% |
| O=C(O)[C@H]1[C@H](Cn2nnc3ccccc3c2=O)CC[C@@H]1C(=O)c1ccc(OCCC2CCOCC2)cc1 | cell-free assay, competition with immobilised ligand | 1 µM | remaining binding | 96% |
| Cc1nn(CC(F)(F)F)cc1Nc1ncc(Br)c(NCCc2cnc[nH]2)n1 | enzyme activity, inhibitor, radiometric | 1 µM | remaining activity | 49% |
| CCCCN(CCCC)C(=O)CN1C[C@@H](c2cc(OC)c3c(c2)OCO3)[C@H](C(=O)O)[C@H]1CC(C)(C)CCC | cell-free assay, competition with immobilised ligand | 1 µM | remaining binding | 93% |
| COc1cc2ncnc(Nc3ccc(Oc4ccccc4)cc3C)c2cc1OC | enzyme activity, inhibitor | 1 µM | inhibition | 6% |
| NS(=O)(=O)c1ccc(CNc2nc(Nc3cccc(CN4CCOCC4)c3)ncc2C2CC2)cc1 | enzyme activity, inhibitor, radiometric | 1 µM | remaining activity | 98% |
| N[C@@H]1CCN(c2nccc(-c3cnn4ncccc34)n2)C1 | binding | 1 µM | remaining binding | 100% |
